Reference: PMC4293705 (ChemPlusChem, 2012)
“And” between values parts separate entries of the source, which are not always exact repeats. Identical values can stand only once. Like-named read-outs stand apart in the source and are kept apart here. Marks after values point to notes of the source that are not given here.

Columns and labels:
[1] = test system: MDA-MB-231 cells; test: BrdU assay, MDA-MB-231 cell survival; assay type: cell-based; conditions: 48 h; for effect on MDA-MB-231 cell survival: 10^−8 to 10^−5 M
Method in brief: (§1)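 Survival version of the BrdU kit assay. HUVEC (2 × 10^4/well) in 1 % FBS; MDA-MB-231 (1.5 × 10^4/well) in 0 % FBS; triplicate wells. After 24 h serum-free phenol-red-free synchronisation, cells exposed 48 h to test compound at 10−8–10−5 M. BrdU (0.01 mM final) added, re-incubated 2–24 h, OD at 450 and 595 nm. Normalised to untreated controls after background subtraction.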

[2] = test system: HUVEC; test: Matrigel assay, HUVEC capillary-tube formation; assay type: cell-based, human; conditions: 16 h; for effect on HUVEC capillary tube formation versus control: 10^−6 to 10^−5 M
Method in brief: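 Forty thousand HUVECs seeded on Matrigel in M199 with 10 % FBS containing test compound (10−5 to 10−6 M) and incubated 16 h. Capillary network length quantified by image analysis of micrographs. Untreated cells as control; genistein 30 μg mL−1 (inhibitor) and EGF 50 ng mL−1 (activator) as references. At least three separate experiments; mean ± SEM; ANOVA and Student's test.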

[3] = test system: HUVEC; test: Wound-healing assay, HUVEC migration; assay type: cell-based, human; conditions: 16 h; for effect on HUVEC migration versus control: 10^−6 to 10^−5 M
Method in brief: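 HUVECs (4 × 10^5/well) plated on 0.2 % gelatin; wound made after 24 h on the confluent layer. Cells then treated 16 h with test compound (10−5 to 10−6 M) in phenol-red-free M199 with 10 % FBS and photographed at 16 h. Genistein 30 μg mL−1 and EGF 50 ng mL−1 as references. At least three experiments; mean ± SEM; ANOVA/Student's test.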

[4] = test system: MDA-MB-231 cells; test: BrdU assay, MDA-MB-231 cell proliferation; assay type: cell-based; conditions: 48 h; for effect on MDA-MB-231 cell proliferation: 10^−8 to 10^−5 M
Method in brief: (§2)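 HUVECs grown on 0.2 % gelatin in M199 with 20 % FBS and ECGS, passages 2–5. HUVEC seeded at 2 × 10^4 and MDA-MB-231 at 1.5 × 10^4 cells/well, in triplicate. Next day, G1-synchronised 24 h in serum-free phenol-red-free medium. Test compound (10−8–10−5 M) given in 10 % FBS for 48 h. BrdU (0.01 mM final) added for 2–24 h; OD read at 450/595 nm. Values background-subtracted and normalised to untreated controls.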

[5] = test system: human hepatocarcinoma HepaRG cells; test: Extracellular LDH leakage; assay type: cell-based; conditions: 72 h; for % LDH/control with Fe^III 20 μM / % LDH/control without Fe^III: cell supernatant
[6] = assay type: physicochemical; conditions: I = 0.1 M (KCl), T = 298 K, H2O/DMSO v/v 30:70; for Log β 1 1–3 (stability constant of Fe^III complex): 5a value by potentiometric and spectrophotometric titrations; for Log β 1 1–2 (stability constant of Fe^III complex): potentiometric and spectrophotometric titrations
Method in brief: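 Performed in H2O/DMSO 30:70 v/v […], I = 0.1 (KCl), 25 °C under argon. Ligand at 10−4–10−5 M with EDTA-standardised FeCl3 at metal:ligand ratios 1:3, 1:2 and 1:1. Potentiometric and spectrophotometric titrations covered pH 1–13. For spectrophotometry, acidified FeIII–ligand solutions were titrated with KOH to pH 6.5, recording UV-visible spectra after each addition at 25.0 °C. pKw 17.16.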

[7] = test system: human hepatocarcinoma HepaRG cells; test: SDH activity; assay type: cell-based
[8] = Protonation constants by potentiometric titration in H2O/DMSO; assay type: physicochemical; conditions: for pKa: H2O/DMSO (v/v 30:70) solution
Method in brief: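 Ligand (10−4–10−5 M, from DMSO solutions) titrated in H2O/DMSO 30:70 v/v at I = 0.1 (KCl), 25 °C, under argon. Automated titration with carbonate-free KOH standardised against potassium hydrogen phthalate. Read on a glass electrode with Ag/AgCl reference; 120–150 points per titration; pKw 17.16. Constants from nonlinear least-squares refinement of the potentiometric data.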

[9] = test system: HepaRG cells
[10] = log D determination by micro-HPLC; assay type: physicochemical; conditions: for log D: pH 7, n-octanol/phosphate buffer, HPLC
[11] = test system: HUVEC; test: BrdU assay, HUVEC survival; assay type: cell-based, human; conditions: 48 h; for effect on HUVEC survival: 10^−8 to 10^−5 M
Method in brief: as §1

[12] = test system: HUVEC; test: BrdU assay, HUVEC proliferation; assay type: cell-based, human; conditions: 48 h; for effect on HUVEC proliferation: 10^−8 to 10^−5 M
Method in brief: as §2

[13] = reported in the literature; cited from earlier work
[14] = reported value; cited from earlier work
[15] = read-out: SDH, IC50 without Fe^III, HepaRG cells, 72 h treatment, MTT assay
[16] = I = 0.1 M (KCl), T = 298 K, H2O/DMSO v/v 30:70

SMILES	% LDH/control with Fe^III 20 μM ([5]; compound 10 μM) [%]	% LDH/control without Fe^III ([5]; compound 10 μM)	% LDH/control with Fe^III 20 μM ([5]; compound 100 μM) [%]	% LDH/control without Fe^III ([5]; compound 100 μM) [%]	Log β 1 2–6 (stability constant of Fe^III complex) [6]	Log β 1 1–3 (stability constant of Fe^III complex) [6]	IC50 [7, 15] [µM]	Log β 0 1–1 (overall protonation constant) [8, 16]	Log β 0 1–2 (overall protonation constant) [8, 16]	Log β 0 1–3 (overall protonation constant) [8, 16]	pKa1 [8, 16]	pKa2 [8, 16]	pKa3 [8, 16]	membrane diffusion / presence in intracellular medium after cell lysis [9]	log D [10]	effect on MDA-MB-231 cell survival [1]	effect on HUVEC capillary tube formation versus control [2]	effect on HUVEC migration versus control [3]	effect on MDA-MB-231 cell proliferation [4]	Log β 1 1–2 (stability constant of Fe^III complex) [6]	further results
O=C(CCOCCOc1c2cccc1Cc1cccc(c1O)Cc1cccc(c1O)Cc1cccc(c1O)C2)Nc1ccc(-n2nc(-c3ccccc3O)nc2-c2ccccc2O)cc1 [5a, 25-{1-[2-(2-{4-[3,5-Bis-(2-hydroxyphenyl)-1,2,4-triazol-1-yl]phenyl}carbamoylethoxy)ethoxy]}-26,27,28-trihydroxycalix[4]arene]	67 ±6	105% and 105 ±11%	187 ±5	200 ±15	−19.23(8)	−1.74(1) ^[c]	6 ± 1	−6.67(2)	−17.12(2)	−29.63(2)	6.67	10.45	12.51	found in the intracellular medium	4.59 (±0.06)						decrease of MDA-MB-231 survival versus control ([1]; 10^−5 M): 58%; decrease of MDA-MB-231 survival versus control ([1]; 10^−6 M): 51%; decrease of HUVEC ability to form capillary tubes versus control ([2]; 10^−5 M): 48%; decrease of HUVEC ability to form capillary tubes versus control ([2]; 10^−6 M): 42%; reduction of HUVEC migration versus control ([3]; 10^−5 M): 59%; reduction of HUVEC migration versus control ([3]; 10^−6 M): 51%; decrease of MDA-MB-231 cell proliferation versus control ([4]; 10^−5 M): 73%; decrease of MDA-MB-231 cell proliferation versus control ([4]; 10^−6 M): 62%; decrease of MDA-MB-231 cell proliferation versus control ([4]; 10^−7 M): 33%; concentrations inducing a cytotoxic effect (membrane damage, LDH leakage) ([5]; deduced from dose–effect curves): higher than 10 μM; concentrations at which the compound is cytostatic ([7]; HepaRG cells, 72 h, deduced from dose–effect curves): lower than 10 μM; SDH value relative to the control ([7]; compound 10 μM, HepaRG cells, 72 h): 6%; decrease of HUVEC survival versus control ([11]; 10^−5 M): 65%; decrease of HUVEC survival versus control ([11]; 10^−6 M): 56%; decrease of HUVEC survival versus control ([11]; 10^−7 M): 28%; reduction of HUVEC proliferation versus control ([12]; 10^−5 M): 74%; reduction of HUVEC proliferation versus control ([12]; 10^−6 M): 51%; reduction of HUVEC proliferation versus control ([12]; 10^−7 M): 46%
O=C(CCOCCOc1c2cccc1Cc1cccc(c1O)Cc1cccc(c1OCCOCCC(=O)Nc1ccc(-n3nc(-c4ccccc4O)nc3-c3ccccc3O)cc1)Cc1cccc(c1O)C2)Nc1ccc(-n2nc(-c3ccccc3O)nc2-c2ccccc2O)cc1 [5b, 25,27-Bis-{1-[2-(2-{4-[3,5-bis(2-hydroxyphenyl)-1,2,4-triazol-1-yl]-phenyl}carbamoylethoxy)ethoxy]}-26,28-dihydroxycalix[4]arene]	91 ±11	76 ±4%	69 ±6	103 ±2		−5.08(6)	90 ± 7	−9.88(3)	−21.11(3)	−33.21(3)	9.88	11.23	12.10	found in the intracellular medium	3.49 (±0.05)	did not show any effect	did not show any effect	did not show any effect	did not show any effect	−2.35(8) ^[c]	Log β 0 1–4 (overall protonation constant) [8, 16]: −46.38(6); Log β 0 1–5 (overall protonation constant) [8, 16]: −59.85(4); pKa4 [8, 16]: 13.17; pKa5 [8, 16]: 13.47; reduction of the lipophilicity in comparison with 5a ([10]; from log D at pH 7): about 12 fold; effect on HUVEC survival [11]: did not show any effect; effect on HUVEC proliferation [12]: did not show any effect
O=C(O)c1ccc(-n2nc(-c3ccccc3O)nc2-c2ccccc2O)cc1 [ICL670, deferasirox, reference compound]	80 ±5	87 ±7%	88 ±1	101 ±13	−20.35(8)	−6.48(9)		−5.56(5)	−16.55(7)	−29.53(7)						did not show any effect	did not show any effect	did not show any effect	did not show any effect	−1.06(9) ^[c]	pFe [13]: 23.5; Log β 1 2–5 (stability constant of Fe^III complex) [6]: −13.72(9); IC50 ([7]; Homo sapiens, HepaRG, 72 h, read-out: SDH, IC50 with Fe^III 20 μM): 61 ± 7 µM; IC50 ([7]; Homo sapiens, HepaRG, 72 h, read-out: SDH, IC50 without Fe^III): 11 ± 4 µM; pKa ([8]; pKa1, I = 0.1 M (KCl), T = 298 K, H2O/DMSO v/v 30:70): 5.56; pKa ([8]; pKa2, I = 0.1 M (KCl), T = 298 K, H2O/DMSO v/v 30:70): 11; pKa ([8]; pKa3, I = 0.1 M (KCl), T = 298 K, H2O/DMSO v/v 30:70): 13; log D [14]: −0.1; effect on HUVEC survival [11]: did not show any effect; effect on HUVEC proliferation [12]: did not show any effect
Oc1c2cccc1Cc1cccc(c1O)Cc1cccc(c1O)Cc1cccc(c1O)C2 [compound 6, calix[4]arene]																					pKa (easily deprotonated site of the calix[4]arene core) ([8]; acid–base properties in solution): 4.6
